# Compounds with a hit are over-represented: about 1.8% of the library has one in this group of screens.
# zVAD death inh: blocks zVAD induced death of L929 cells; L929 zVAD necroptosis rescue, ATP luminescence, 24 h; with zVAD 60 µM; 220,000 compounds, 0.38% hits; AID 1377; viability rescue, % at 10 µM;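 active means activation, scaled between plate controls, above about 75%, limit read from the data; inactive means activation under that limit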
# Dynein cargo inh: dynein cargo transport inhibition; 3617.4 mouse cells, GR-EGFP nuclear translocation imaging; test concentration mostly 20 µM; stimulated with dexamethasone, 1 µM; active compounds read low; z-score, hits read low; 220,000 compounds, 0.47% hits; AID 1381;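 active means plate z-score of nuclear minus cytoplasmic receptor signal below a set negative limit, without overly bright fluorescence or cell loss, cut at about -3.5 in these data, passing the limit was not always enough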;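 further: z-score of nuclear minus cytoplasmic ring GR-EGFP intensity difference per well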
#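 Buffer or medium: tet-free, stripped-serum medium; Also added: dexamethasone, 1.0 µM final; Technique: high-content fluorescence imaging after fixation; Times: 48 h induction, 1 h compound, 30 min dex at 37 °C; Read-out: per-cell GR-EGFP intensity, nucleus versus surrounding cytoplasmic ring, well-averaged.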
# TNF necrop inh: TNF-alpha cell death inhibition in Jurkat FADD-/- cells. Jurkat FADD-/- TNF necroptosis rescue, ATP luminescence, 24 h; 0 = TNF only, 100 = no-TNF cells. activation (protection from cell death), % at 10 µM. 220,000 compounds, 0.068% hits. AID 463075;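 active means activation, meaning protection from cell death, of at least 50% relative to plate controls; inactive means activation below 50%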;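 further: necroptosis triggered by 40 ng/mL TNF-alpha added together with compound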
# MDM2 E3 inh: inhibitors of human Mdm2 E3 ubiquitin ligase; signal enhancement, % at 5 µM; cell-based MDM2 ubiquitination luciferase reporter, 2 h; 0 = plate control, 100 = twice control, blank-subtracted; AID 1230; 210,000 compounds, 0.11% hits;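 active means signal enhancement of 30% or more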;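 further: luminescence tracks abundance of the self-degrading MDM2-luciferase fusion protein; higher signal means inhibition of MDM2 E3 ligase activity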
# Target sequence (Q00987 whole entry, looked up, the tested form may be a part): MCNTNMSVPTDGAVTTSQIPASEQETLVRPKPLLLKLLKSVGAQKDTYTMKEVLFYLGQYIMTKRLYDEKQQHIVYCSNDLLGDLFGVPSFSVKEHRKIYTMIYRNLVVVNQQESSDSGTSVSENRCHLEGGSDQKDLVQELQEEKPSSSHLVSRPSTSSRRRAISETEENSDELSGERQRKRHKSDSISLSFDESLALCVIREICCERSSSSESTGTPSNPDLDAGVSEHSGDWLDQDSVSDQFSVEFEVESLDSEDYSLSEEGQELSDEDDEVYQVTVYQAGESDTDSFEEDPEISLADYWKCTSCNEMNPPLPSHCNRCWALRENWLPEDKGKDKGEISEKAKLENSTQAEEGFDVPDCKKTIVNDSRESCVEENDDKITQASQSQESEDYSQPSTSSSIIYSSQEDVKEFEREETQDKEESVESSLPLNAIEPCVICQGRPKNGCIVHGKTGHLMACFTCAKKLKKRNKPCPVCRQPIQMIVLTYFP
#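 Buffer or medium: Cells held in DMEM | Assay system: Stable mammalian line carrying autodegrading MDM2–luciferase fusion reporter | Quantity: 2000 cells/well | Times: 4 h settle plus 2 h compound, 37 °C | Doses: One concentration, 5 µM, with 0.2% DMSO | Technique: Luminescence with SteadyLite reagent, 15 min at room temperature | Benchmarks: Plate controls and plate blanks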
# Autophagy mod: alters autophagy in cells. MEF GFP-LC3 puncta imaging; test concentration mostly 10 µM. calls only at 10 µM (by protocol). 190,000 compounds, 0.98% hits. AID 463193;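 active means percentage of spot-positive cells more than 3 SD above its plate mean, without a fluorescence outlier flag or 80% toxicity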
# zVAD death conf: confirmed blocker of zVAD induced death in L929 cells | L929 zVAD-induced necroptosis rescue, ATP luminescence, 24 h | activation (protection from necroptosis), % at 10 µM | 760 compounds, 16% hits | shares compounds with zVAD death inh;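 active means mean protection from necroptosis of at least 50% over duplicate tests; inactive means mean protection below 50%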
# Numbers stand for hits; – = inactive; · = no result given.
SMILES,zVAD death inh,Dynein cargo inh,TNF necrop inh,MDM2 E3 inh,Autophagy mod,zVAD death conf
CC1CN(S(=O)(=O)c2ccc(C(=O)Nc3nccs3)cc2)CC(C)O1 (stereo unspecified),84,–,–,–,·,–
CCCCC(=O)Nc1ccccc1CC,–,–,–,–,·,·
COc1cc(CNC(C)(C)CO)ccc1OCC(=O)Nc1ccc(Br)cc1,84,–,–,–,–,–
CC(=O)N1N=C(N)SC1(C)C,–,–,–,–,–,·
Cc1ccc(NC(=O)c2ccc(N3CCOCC3)c([N+](=O)[O-])c2)cc1S(=O)(=O)N1CCOCC1,77,–,–,–,–,–
CC(=O)Nc1ccc(C(=O)OCC(=O)NC(=O)NC2CCCCC2)cc1,80.2,–,–,–,–,–
CCCS(=O)(=O)c1ccc(COC(=O)c2ccc(NC(C)=O)cc2)cc1,79.1,–,–,–,–,–
CCC1(c2ccccc2)C(=O)NCNC1=O,75.0,–,–,·,–,–
COC(CN(C)C(C(=O)NC1CCCCC1)c1ccccc1)OC (stereo unspecified),–,–,–,–,–,·
Fc1cccc(Cl)c1/C=N/Nc1ccccn1,83.4,–,–,–,–,–
Cc1[nH]c2ccccc2c1C(=O)CN1C(=O)NC2(CC(C)CC(C)(C)C2)C1=O (stereo unspecified),–,–,–,–,–,·
Cc1c(O)ccc(-c2n[nH]c(C(=O)O)c2-c2nc3ccccc3s2)c1O,–,–,–,–,·,·
O=C1NC(=O)C(c2ccccc2)(c2ccccc2)N1,–,–,–,–,–,·
C=CCOc1ccc(CNC(C)(C)CO)cc1OC,–,–,–,–,–,·
Cc1ccc(C)c(-n2cc(CN3CCCN(C=O)CC3)c(-c3ccccc3)n2)c1,–,–,–,–,–,·
Cc1ccnc(NC(=O)Nc2ccc(Br)cc2Cl)c1,83.1,–,–,–,–,–
Cc1cn(-c2cc(C(=O)Nc3ccc(C)c(NC(=O)C(=O)c4c[nH]c5ccccc45)c3)cc(C(F)(F)F)c2)cn1,77.4,–,–,–,·,70.8
Cc1cc(C)c2c(c1)N[C@H](c1cccs1)[C@@H]1CCO[C@H]21,–,–,–,–,·,·
Cc1ccc(NC(=O)Nc2cnccn2)cc1Cl,80.0,–,–,–,–,–
c1ccn(-c2ccc(-c3ccn[nH]3)cc2)c1,85.6,–,–,–,–,–
Cc1cc(N=Cc2c(O)n(-c3ccc4c(c3)OCO4)c(=O)c3ccccc23)ccn1,–,–,–,–,–,·
C=CCOc1ccc(/C=N/Nc2ccccn2)cc1OC,85.4,–,–,–,–,–
O=C(Oc1ccc(Nc2ncnc3ccccc23)cc1)c1cccnc1,80,–,–,–,–,–
CC(=O)Nc1ccc(Nc2ncc([N+](=O)[O-])c(Nc3ccc(NC(C)=O)cc3)n2)cc1,90,–,–,–,–,–
O=C(Oc1ccc(-c2cnc3ccccc3n2)cc1)c1ccc(Cl)c([N+](=O)[O-])c1,87.2,–,–,–,–,–
SMILES,zVAD death inh,Dynein cargo inh,TNF necrop inh,MDM2 E3 inh,Autophagy mod,zVAD death conf
CC(=O)/C=C(\C)Nc1ccccc1O,81,–,–,–,·,–
COc1ccc(OC)c(NC(=O)c2ccccc2SC)c1,–,–,–,–,–,·
CN(C(=O)CSc1nnc(-c2cccs2)o1)C1CCS(=O)(=O)C1 (stereo unspecified),–,–,–,–,–,·
Cc1cccc(NC(=O)Nc2ccc([N+](=O)[O-])cc2)n1,76.5,–,–,–,–,–
Cc1ccc(S(=O)(=O)N2CCC(C(=O)N3CCC[C@H]3C(=O)NCc3ccccc3)CC2)cc1,–,–,–,–,–,·
O=C(CSc1ccc(-c2ccncc2)nn1)c1ccccc1,–,–,–,–,–,·
COc1ccc(-c2[nH]ncc2CNC(C)c2cn(C)nc2C)c(F)c1 (stereo unspecified),–,–,–,–,–,·
COc1ccc(C(=O)C(CN2CCOCC2)c2ccccc2)cc1 (stereo unspecified),–,–,–,–,–,·
CC(C)(C)/C(O)=C/c1nc2ccccc2oc1=O,88,–,–,–,–,–
O=C(Cn1nnc(-c2ccc(Cl)cc2)n1)NCC1CCCCC1,88,–,–,–,–,–

# Source: PubChem (several laboratories)
